Results reported in ChEMBL document CHEMBL5329156, “Discovery and development of novel substituted monohydrazides as potent antifungal agents” (RSC Med Chem, 2023).
Values after ≈ are worked out from the molar mass of the structure shown.

How the values were obtained:
Candida albicans [1] = assay: Antifungal activity against Candida albicans ATCC 10231 assessed as fungal growth inhibition by double dilution method; assay type: functional
In short: (§1)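 Broth microdilution after CLSI M27-A3/M38-A2 with minor changes. Single colony grown overnight in YPD at 35 °C, 200 rpm. Compound final range 0.06-31.3 µg/mL; incubated 48 h at 35 °C.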

Candida albicans [2] = assay: Antifungal activity against Candida albicans ATCC 64124 assessed as fungal growth inhibition by double dilution method; assay type: functional
In short: (§2)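 Broth microdilution after CLSI M27-A3/M38-A2 with minor modifications. A single colony was grown overnight in YPD at 35 °C with shaking at 200 rpm. Cells were mixed 1:1 with compound (final 0.06-31.3 µg/mL, from DMSO stocks) and incubated 48 h at 35 °C.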

Candida albicans [3] = assay: Antifungal activity against itraconazole/fluconazole susceptible Candida albicans ATCC MYA-2876 assessed as fungal growth inhibition by double dilution method; assay type: functional; in short: as §2
Candida albicans [4] = assay: Antifungal activity against itraconazole/fluconazole resistant Candida albicans ATCC 90819 assessed as fungal growth inhibition by double dilution method; assay type: functional; in short: as §2
Candida albicans [5] = assay: Antifungal activity against itraconazole/fluconazole susceptible Candida albicans ATCC MYA-2310 assessed as fungal growth inhibition by double dilution method; assay type: functional; in short: as §2
Candida albicans [6] = assay: Antifungal activity against itraconazole/fluconazole resistant Candida albicans ATCC MYA-1237 assessed as fungal growth inhibition by double dilution method; assay type: functional; in short: as §2
Candida albicans [7] = assay: Antifungal activity against itraconazole/fluconazole resistant Candida albicans ATCC MYA-1003 assessed as fungal growth inhibition by double dilution method; assay type: functional; in short: as §2
Nakaseomyces glabratus [8] = assay: Antifungal activity against Candida glabrata ATCC 2001 assessed as fungal growth inhibition by double dilution method; assay type: functional; in short: as §1
Pichia kudriavzevii [9] = assay: Antifungal activity against Pichia kudriavzevii ATCC 6258 assessed as fungal growth inhibition by double dilution method; assay type: functional; in short: as §1
Nakaseomyces glabratus [10] = assay: Antifungal activity against Candida glabrata ATCC 22019 assessed as fungal growth inhibition by double dilution method; assay type: functional; in short: as §1
[Candida] auris [11] = Antifungal activity against Candida auris AR Bank # 0384 assessed as fungal growth inhibition by double dilution method; assay type: functional; conditions: Candidozyma auris; in short: as §1
[Candida] auris [12] = Antifungal activity against Candida auris AR Bank # 0390 assessed as fungal growth inhibition by double dilution method; assay type: functional; conditions: Candidozyma auris; in short: as §1
Cryptococcus neoformans = assay: Antifungal activity against Cryptococcus neoformans ATCC MYA-895 assessed as fungal growth inhibition by double dilution method; assay type: functional; in short: as §1
Aspergillus terreus = assay: Antifungal activity against Aspergillus terreus ATCC MYA-3633 assessed as fungal growth inhibition by double dilution method; assay type: functional
Aspergillus fumigatus [13] = assay: Antifungal activity against Aspergillus fumigatus NRRL 163 assessed as fungal growth inhibition by double dilution method; assay type: functional
Aspergillus flavus = assay: Antifungal activity against Aspergillus flavus ATCC MYA-3631 assessed as fungal growth inhibition by double dilution method; assay type: functional
Aspergillus nidulans = assay: Antifungal activity against Aspergillus nidulans ATCC 38163 assessed as fungal growth inhibition by double dilution method; assay type: functional
Aspergillus fumigatus [14] = assay: Antifungal activity against Aspergillus fumigatus NRRL 5109 assessed as fungal growth inhibition by double dilution method; assay type: functional
Aspergillus fumigatus [15] = assay: Antifungal activity against Aspergillus fumigatus NRRL 6113 assessed as fungal growth inhibition by double dilution method; assay type: functional
[Candida] auris [16] = Antifungal activity against Candida auris AR Bank # 381 assessed as fungal growth inhibition by double dilution method; assay type: functional; conditions: Candidozyma auris; in short: as §1
[Candida] auris [17] = Antifungal activity against Candida auris AR Bank # 382 assessed as fungal growth inhibition by double dilution method; assay type: functional; conditions: Candidozyma auris; in short: as §1
[Candida] auris [18] = Antifungal activity against Candida auris AR Bank # 383 assessed as fungal growth inhibition by double dilution method; assay type: functional; conditions: Candidozyma auris; in short: as §1
[Candida] auris [19] = Antifungal activity against Candida auris AR Bank # 384 assessed as fungal growth inhibition by double dilution method; assay type: functional; conditions: Candidozyma auris; in short: as §1
[Candida] auris [20] = Antifungal activity against Candida auris AR Bank # 385 assessed as fungal growth inhibition by double dilution method; assay type: functional; conditions: Candidozyma auris; in short: as §1
[Candida] auris [21] = Antifungal activity against Candida auris AR Bank # 386 assessed as fungal growth inhibition by double dilution method; assay type: functional; conditions: Candidozyma auris; in short: as §1
[Candida] auris [22] = Antifungal activity against Candida auris AR Bank # 387 assessed as fungal growth inhibition by double dilution method; assay type: functional; conditions: Candidozyma auris; in short: as §1
[Candida] auris [23] = Antifungal activity against Candida auris AR Bank # 388 assessed as fungal growth inhibition by double dilution method; assay type: functional; conditions: Candidozyma auris; in short: as §1
[Candida] auris [24] = Antifungal activity against Candida auris AR Bank # 389 assessed as fungal growth inhibition by double dilution method; assay type: functional; conditions: Candidozyma auris; in short: as §1
[Candida] auris [25] = Antifungal activity against Candida auris AR Bank # 390 assessed as fungal growth inhibition by double dilution method; assay type: functional; conditions: Candidozyma auris; in short: as §1
Candida duobushaemulonii [26] = assay: Antifungal activity against Candida duobushaemulonii AR Bank # 391 assessed as fungal growth inhibition by double dilution method; assay type: functional; conditions: Candidozyma duobushaemuli; in short: as §1
Candida duobushaemulonii [27] = assay: Antifungal activity against Candida duobushaemulonii AR Bank # 392 assessed as fungal growth inhibition by double dilution method; assay type: functional; conditions: Candidozyma duobushaemuli; in short: as §1
[Candida] haemuloni [28] = Antifungal activity against Candida haemulonii AR Bank # 393 assessed as fungal growth inhibition by double dilution method; assay type: functional; conditions: Candidozyma haemuli; in short: as §1
Candida duobushaemulonii [29] = assay: Antifungal activity against Candida duobushaemulonii AR Bank # 394 assessed as fungal growth inhibition by double dilution method; assay type: functional; conditions: Candidozyma duobushaemuli; in short: as §1
[Candida] haemuloni [30] = Antifungal activity against Candida haemulonii AR Bank # 395 assessed as fungal growth inhibition by double dilution method; assay type: functional; conditions: Candidozyma haemuli; in short: as §1
Kodamaea ohmeri = assay: Antifungal activity against Kodamaea ohmeri AR Bank # 396 assessed as fungal growth inhibition by double dilution method; assay type: functional; in short: as §1
Pichia kudriavzevii [31] = assay: Antifungal activity against Pichia kudriavzevii AR Bank # 397 assessed as fungal growth inhibition by double dilution method; assay type: functional; in short: as §1
Clavispora lusitaniae = assay: Antifungal activity against Clavispora lusitaniae AR Bank # 398 assessed as fungal growth inhibition by double dilution method; assay type: functional; in short: as §1
Saccharomyces cerevisiae [32] = assay: Antifungal activity against Saccharomyces cerevisiae AR Bank # 399 assessed as fungal growth inhibition by double dilution method; assay type: functional; in short: as §1
Saccharomyces cerevisiae [33] = assay: Antifungal activity against Saccharomyces cerevisiae AR Bank # 400 assessed as fungal growth inhibition by double dilution method; assay type: functional; in short: as §1
J774.A1 = assay: Cytotoxicity against J774A.1 cells assessed as reduction in cell viability at 31.3 microg/ml; assay type: toxicity, cell-based; conditions: mouse, dose 31.3 µg/ml
In short: (§3)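 Cells in DMEM with 10% FBS and 1% Pen/Strep, seeded at 10,000 cells/well and held overnight at 37 °C, 5% CO2. Compounds added at final 31.3-0.12 µg/mL (0.05% DMSO vehicle) for 24 h. Resazurin then added for 6 h; fluorescence read at ex 560/em 590. Triton X-100 1% as positive control; values normalized to vehicle. Run in quadruplicate.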

HEK293 = assay: Cytotoxicity against human HEK-293 cells assessed as reduction in cell viability at 31.3 microg/ml; assay type: toxicity, cell-based; conditions: dose 31.3 µg/ml; in short: as §3
HepG2 = assay: Cytotoxicity against human HepG2 cells assessed as reduction in cell viability upto 31.3 microg/ml; assay type: toxicity, cell-based; conditions: dose < 31.3 µg/ml; in short: as §3

## O=C(NNc1ccc(F)cc1F)c1cnccn1
Candida albicans [1]
  MIC: 0.24 µg/mL (≈ 0.959 µM)
Candida albicans [2]
  MIC: 0.98 µg/mL (≈ 3.92 µM)
Candida albicans [3]
  MIC: 0.98 µg/mL (≈ 3.92 µM)
Candida albicans [4]
  MIC: 0.98 µg/mL (≈ 3.92 µM)
Candida albicans [5]
  MIC: 3.9 µg/mL (≈ 15.6 µM)
Candida albicans [6]
  MIC: 0.49 µg/mL (≈ 1.96 µM)
Candida albicans [7]
  MIC: 0.49 µg/mL (≈ 1.96 µM)
Nakaseomyces glabratus [8]
  MIC: 0.98 µg/mL (≈ 3.92 µM)
Pichia kudriavzevii [9]
  MIC: 0.24 µg/mL (≈ 0.959 µM)
Nakaseomyces glabratus [10]
  MIC: 3.9 µg/mL (≈ 15.6 µM)
[Candida] auris [11]
  MIC: 3.9 µg/mL (≈ 15.6 µM)
[Candida] auris [12]
  MIC: 0.98 µg/mL (≈ 3.92 µM)
Cryptococcus neoformans
  MIC: 0.24 µg/mL (≈ 0.959 µM)
Aspergillus terreus
  MIC: 0.98 µg/mL (≈ 3.92 µM)
Aspergillus fumigatus [13]
  MIC: > 31.3 µg/mL
Aspergillus flavus
  MIC: 7.8 µg/mL (≈ 31.2 µM)
Aspergillus nidulans
  MIC: 0.49 µg/mL (≈ 1.96 µM)
Aspergillus fumigatus [14]
  MIC: > 31.3 µg/mL
Aspergillus fumigatus [15]
  MIC: > 31.3 µg/mL
[Candida] auris [16]
  MIC: 3.9 µg/mL (≈ 15.6 µM)
[Candida] auris [17]
  MIC: 1.95 µg/mL (≈ 7.79 µM)
[Candida] auris [18]
  MIC: 0.98 µg/mL (≈ 3.92 µM)
[Candida] auris [19]
  MIC: 3.9 µg/mL (≈ 15.6 µM)
[Candida] auris [20]
  MIC: 0.98 µg/mL (≈ 3.92 µM)
[Candida] auris [21]
  MIC: 0.49 µg/mL (≈ 1.96 µM)
[Candida] auris [22]
  MIC: 0.49 µg/mL (≈ 1.96 µM)
[Candida] auris [23]
  MIC: 0.49 µg/mL (≈ 1.96 µM)
[Candida] auris [24]
  MIC: 0.49 µg/mL (≈ 1.96 µM)
[Candida] auris [25]
  MIC: 0.98 µg/mL (≈ 3.92 µM)
Candida duobushaemulonii [26]
  MIC: 0.49 µg/mL (≈ 1.96 µM)
Candida duobushaemulonii [27]
  MIC: 0.24 µg/mL (≈ 0.959 µM)
[Candida] haemuloni [28]
  MIC: 0.24 µg/mL (≈ 0.959 µM)
Candida duobushaemulonii [29]
  MIC: 7.8 µg/mL (≈ 31.2 µM)
[Candida] haemuloni [30]
  MIC: 1.95 µg/mL (≈ 7.79 µM)
Kodamaea ohmeri
  MIC: 0.98 µg/mL (≈ 3.92 µM)
Pichia kudriavzevii [31]
  MIC: 1.95 µg/mL (≈ 7.79 µM)
Clavispora lusitaniae
  MIC: 3.9 µg/mL (≈ 15.6 µM)
Saccharomyces cerevisiae [32]
  MIC: 7.8 µg/mL (≈ 31.2 µM)
Saccharomyces cerevisiae [33]
  MIC: 1.95 µg/mL (≈ 7.79 µM)
J774.A1
  Activity: Non-Toxic
HEK293
  Activity: Non-Toxic
HepG2
  Activity: Non-Toxic
